Test results: ChEMBL document CHEMBL4024710, “Discovery of novel 1,2,3,4-tetrahydrobenzo[4, 5]thieno[2, 3-c]pyridine derivatives as potent and selective CYP17 inhibitors” (Eur J Med Chem, 2017)

Columns and labels:
[1] = target: T1, Steroid 17-alpha-hydroxylase/17,20 lyase (Rattus norvegicus, UniProt P11715); assay: Inhibition of CYP17 in Sprague-Dawley rat testes microsomes using 17-alpha hydroxyprogesterone as substrate and NADPH as cofactor pretreated for 5 mins followed by substrate and cofactor addition after 60 mins by LC/Ms analysis; set-up: species or system Testis
T1 sequence (P11715 whole entry): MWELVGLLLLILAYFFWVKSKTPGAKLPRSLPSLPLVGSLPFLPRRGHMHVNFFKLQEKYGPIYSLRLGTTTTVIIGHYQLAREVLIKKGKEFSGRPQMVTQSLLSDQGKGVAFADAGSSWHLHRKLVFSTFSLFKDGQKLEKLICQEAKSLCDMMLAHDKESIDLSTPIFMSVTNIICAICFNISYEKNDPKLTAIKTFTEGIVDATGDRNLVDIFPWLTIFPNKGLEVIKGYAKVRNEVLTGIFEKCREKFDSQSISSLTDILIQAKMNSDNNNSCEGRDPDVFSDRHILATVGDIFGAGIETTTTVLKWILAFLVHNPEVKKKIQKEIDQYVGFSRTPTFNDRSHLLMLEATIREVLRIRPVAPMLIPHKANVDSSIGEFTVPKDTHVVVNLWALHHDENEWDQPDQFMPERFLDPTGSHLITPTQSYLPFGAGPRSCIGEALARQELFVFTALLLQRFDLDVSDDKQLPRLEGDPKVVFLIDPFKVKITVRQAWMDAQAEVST
In short: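 Rat testis microsomes from male SD rats weighing 220–250 g, prepared at 4 °C by differential centrifugation (9000 g, then 105,000 g pellet). 2 µg protein in 0.05 M phosphate pH 7.5 preincubated with inhibitor 5 min at 25 °C. Started with 10 µM 17α-hydroxyprogesterone plus 4.2 mM NADPH, 60 min at 25 °C, stopped with methanol. Androstenedione measured by LC/MS; IC50 is the mean of at least three experiments.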

[2] = target: T2, Steroid 17-alpha-hydroxylase/17,20 lyase (Homo sapiens, UniProt P05093); assay: Inhibition of recombinant human CYP17 expressed in human A549 cell membranes using 17-alpha hydroxyprogesterone as substrate and NADPH as cofactor pretreated for 5 mins followed by substrate and cofactor addition after 60 mins by LC/MS analysis
T2 sequence (P05093 whole entry): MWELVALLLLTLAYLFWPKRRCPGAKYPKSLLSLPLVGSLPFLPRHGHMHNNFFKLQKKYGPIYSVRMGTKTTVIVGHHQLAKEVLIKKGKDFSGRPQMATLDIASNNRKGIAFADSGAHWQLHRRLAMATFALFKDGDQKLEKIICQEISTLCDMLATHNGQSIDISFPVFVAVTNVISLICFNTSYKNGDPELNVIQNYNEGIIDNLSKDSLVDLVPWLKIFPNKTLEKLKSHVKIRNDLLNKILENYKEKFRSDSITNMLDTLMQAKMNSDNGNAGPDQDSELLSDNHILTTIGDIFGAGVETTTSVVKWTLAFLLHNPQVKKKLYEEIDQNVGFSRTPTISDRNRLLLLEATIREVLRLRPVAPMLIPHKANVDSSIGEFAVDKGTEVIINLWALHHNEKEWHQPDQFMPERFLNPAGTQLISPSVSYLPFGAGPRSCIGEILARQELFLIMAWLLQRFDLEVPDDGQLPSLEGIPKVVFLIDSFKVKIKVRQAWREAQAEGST
In short: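 Enzyme source was purified membranes of A549 cells expressing human CYP17 from an adenoviral vector. 2 µg membrane protein in 0.05 M phosphate pH 7.5 with inhibitor, preincubated 5 min at 25 °C. Reaction started with 10 µM 17α-hydroxyprogesterone and 4.2 mM NADPH, run 60 min at 25 °C, methanol stop. Androstenedione quantified by LC/MS; IC50 is the mean of at least three experiments.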

Cytochrome P450 3A4 = Cytochrome P450 3A4 (Homo sapiens, UniProt P08684); assay: Inhibition of human hepatic CYP3A4; format: ADME
CYP1A2 [3] = target: T3, CYP1A2 (Homo sapiens, UniProt P05177); assay: Inhibition of human hepatic CYP1A2 at 1 uM relative to control; format: ADME
T3 sequence (P05177 whole entry): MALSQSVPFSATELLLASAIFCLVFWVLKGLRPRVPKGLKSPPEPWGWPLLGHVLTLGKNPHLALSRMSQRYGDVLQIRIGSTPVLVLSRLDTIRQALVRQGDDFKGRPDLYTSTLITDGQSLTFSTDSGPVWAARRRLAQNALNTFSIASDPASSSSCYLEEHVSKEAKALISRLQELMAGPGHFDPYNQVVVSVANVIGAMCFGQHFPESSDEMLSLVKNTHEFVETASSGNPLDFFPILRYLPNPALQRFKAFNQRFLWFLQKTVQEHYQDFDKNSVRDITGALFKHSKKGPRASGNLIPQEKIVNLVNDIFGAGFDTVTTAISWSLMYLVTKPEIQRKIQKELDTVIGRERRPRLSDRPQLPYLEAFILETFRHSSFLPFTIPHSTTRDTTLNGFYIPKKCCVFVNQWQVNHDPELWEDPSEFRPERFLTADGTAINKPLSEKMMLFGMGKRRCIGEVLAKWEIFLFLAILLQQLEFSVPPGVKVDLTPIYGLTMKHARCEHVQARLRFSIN

CYP1A2 [4] = target: T3, CYP1A2; assay: Inhibition of human hepatic CYP1A2 at 10 uM relative to control; format: ADME
CYP2C9 [5] = target: T4, CYP2C9 (Homo sapiens, UniProt P11712); assay: Inhibition of human hepatic CYP2C9 at 1 uM relative to control; format: ADME
CYP2C9 [6] = target: T4, CYP2C9; assay: Inhibition of human hepatic CYP2C9 at 10 uM relative to control; format: ADME
CYP2C19 [7] = target: T5, CYP2C19 (Homo sapiens, UniProt P33261); assay: Inhibition of human hepatic CYP2C19 at 1 uM relative to control; format: ADME
CYP2C19 [8] = target: T5, CYP2C19; assay: Inhibition of human hepatic CYP2C19 at 10 uM relative to control; format: ADME
CYP2D6 [9] = target: T6, CYP2D6 (Homo sapiens, UniProt P10635); assay: Inhibition of human hepatic CYP2D6 at 1 uM relative to control; format: ADME
CYP2D6 [10] = target: T6, CYP2D6; assay: Inhibition of human hepatic CYP2D6 at 10 uM relative to control; format: ADME
[11] = target: T2, Steroid 17-alpha-hydroxylase/17,20 lyase; assay: Residual CYP17 activity in human NCI-H295R cells assessed as testosterone production at 1 uM measured after 72 hrs relative to control
[12] = target: T2, Steroid 17-alpha-hydroxylase/17,20 lyase; assay: Potency index, ratio of abiraterone IC50 to compound IC50 for recombinant human CYP17 expressed in human A549 cell membranes; format: cell-based
In short: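 Human CYP17 came from purified membranes of A549 cells expressing the cloned gene through an adenoviral system. 2 µg membrane protein was preincubated with inhibitor in 0.05 M phosphate buffer, pH 7.5, at 25 °C for 5 min. The reaction was started with 10 µM 17α-hydroxyprogesterone and 4.2 mM NADPH, run 60 min at 25 °C and stopped with methanol. Androstenedione was quantified by LC/MS.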

Rattus norvegicus = assay: Suppression of serum testosterone levels in po dosed Sprague-Dawley rat administered as single dose measured up to 24 hrs post dose by ELISA; format: functional, organism-based
In short: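 Serum was sampled before dosing and at 2, 4, 8 and 24 h. Testosterone was measured by ELISA and expressed as % of the mean pretreatment value; mean ± SEM, n = 6.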

T4 sequence (P11712 whole entry): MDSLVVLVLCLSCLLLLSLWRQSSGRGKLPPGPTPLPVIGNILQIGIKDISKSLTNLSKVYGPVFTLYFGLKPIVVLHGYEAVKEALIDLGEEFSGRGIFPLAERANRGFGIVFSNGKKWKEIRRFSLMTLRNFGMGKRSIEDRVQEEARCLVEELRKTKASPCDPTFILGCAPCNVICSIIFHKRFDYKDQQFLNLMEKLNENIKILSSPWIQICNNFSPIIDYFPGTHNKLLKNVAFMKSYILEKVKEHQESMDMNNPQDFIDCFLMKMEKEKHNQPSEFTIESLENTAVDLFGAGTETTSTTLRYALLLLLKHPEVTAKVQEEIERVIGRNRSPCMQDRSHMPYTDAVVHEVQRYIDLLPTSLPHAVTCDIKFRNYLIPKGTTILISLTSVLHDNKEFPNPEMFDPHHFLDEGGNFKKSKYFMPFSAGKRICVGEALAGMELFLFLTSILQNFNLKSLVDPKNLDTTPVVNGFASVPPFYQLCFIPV
T5 sequence (P33261 whole entry): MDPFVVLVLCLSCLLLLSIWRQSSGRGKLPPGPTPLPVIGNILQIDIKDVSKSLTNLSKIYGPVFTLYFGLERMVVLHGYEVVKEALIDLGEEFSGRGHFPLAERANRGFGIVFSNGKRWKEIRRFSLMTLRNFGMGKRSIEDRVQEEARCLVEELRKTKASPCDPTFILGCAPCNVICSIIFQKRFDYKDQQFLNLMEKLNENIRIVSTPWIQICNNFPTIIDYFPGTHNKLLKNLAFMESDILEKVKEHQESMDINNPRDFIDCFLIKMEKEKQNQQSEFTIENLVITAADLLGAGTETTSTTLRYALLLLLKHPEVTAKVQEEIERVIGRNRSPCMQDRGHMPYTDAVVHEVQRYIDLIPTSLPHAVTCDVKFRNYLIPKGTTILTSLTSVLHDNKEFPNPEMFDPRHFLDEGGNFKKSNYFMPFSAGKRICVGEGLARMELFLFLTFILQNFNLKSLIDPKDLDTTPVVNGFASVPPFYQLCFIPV
T6 sequence (P10635 whole entry): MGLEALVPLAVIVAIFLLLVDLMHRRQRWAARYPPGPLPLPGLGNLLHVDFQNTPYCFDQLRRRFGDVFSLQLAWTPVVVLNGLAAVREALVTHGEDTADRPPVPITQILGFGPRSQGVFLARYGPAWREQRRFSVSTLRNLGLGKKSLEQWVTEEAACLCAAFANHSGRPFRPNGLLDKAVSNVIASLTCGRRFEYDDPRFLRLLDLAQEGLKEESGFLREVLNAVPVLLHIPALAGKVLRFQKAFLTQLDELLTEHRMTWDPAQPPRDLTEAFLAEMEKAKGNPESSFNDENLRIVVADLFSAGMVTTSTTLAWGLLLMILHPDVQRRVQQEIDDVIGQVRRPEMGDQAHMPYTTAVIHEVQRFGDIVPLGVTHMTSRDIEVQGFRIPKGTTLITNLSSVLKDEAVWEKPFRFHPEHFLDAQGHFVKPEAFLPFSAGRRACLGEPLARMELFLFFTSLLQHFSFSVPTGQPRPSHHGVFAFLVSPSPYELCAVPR
Cytochrome P450 3A4, sequence (P08684 whole entry): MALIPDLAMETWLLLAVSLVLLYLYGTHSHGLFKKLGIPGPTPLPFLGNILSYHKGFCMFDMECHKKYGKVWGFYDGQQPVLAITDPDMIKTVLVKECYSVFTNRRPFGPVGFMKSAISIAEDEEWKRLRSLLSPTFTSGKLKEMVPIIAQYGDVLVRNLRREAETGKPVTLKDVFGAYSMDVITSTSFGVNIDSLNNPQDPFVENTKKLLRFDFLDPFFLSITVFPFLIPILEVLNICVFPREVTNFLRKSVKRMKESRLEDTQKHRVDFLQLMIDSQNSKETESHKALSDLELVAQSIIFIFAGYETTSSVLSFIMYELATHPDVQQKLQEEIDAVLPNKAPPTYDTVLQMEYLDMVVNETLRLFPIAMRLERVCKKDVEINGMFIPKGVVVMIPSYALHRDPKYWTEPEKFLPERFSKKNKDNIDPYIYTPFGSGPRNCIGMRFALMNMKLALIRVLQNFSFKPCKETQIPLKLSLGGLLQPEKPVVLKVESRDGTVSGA

Row | IC50 [1] | IC50 [2] | IC50 (Cytochrome P450 3A4) | inhibition at 1 µM (CYP1A2 [3]) | inhibition at 10 µM (CYP1A2 [4]) | inhibition at 1 µM (CYP2C9 [5]) | inhibition at 10 µM (CYP2C9 [6]) | inhibition at 1 µM (CYP2C19 [7]) | inhibition at 10 µM (CYP2C19 [8]) | inhibition at 1 µM (CYP2D6 [9]) | inhibition at 10 µM (CYP2D6 [10]) | residual activity at 1 µM [11] | SMILES | Ratio IC50 [12] | Activity (Rattus norvegicus)
1 | 28.1 nM | 29 nM | 7900 nM | 20.6% | 71.6% | 6.6% | 53.2% | 47.3% | 92.5% | 37.5% | 83.7% | – | Fc1ccc2sc3c(c2c1)CCN(Cc1cccnc1)C3 | – | –
2 | 449 nM | – | – | – | – | – | – | – | – | – | – | – | Clc1ccc2sc3c(c2c1)CCN(Cc1cccnc1)C3 | – | –
3 | 80.6 nM | – | – | – | – | – | – | – | – | – | – | – | Fc1ccc2sc3c(c2c1)CCN(Cc1cncnc1)C3 | – | –
4 | > 1000 nM | – | – | – | – | – | – | – | – | – | – | – | CC(=O)Nc1ccc2sc3c(c2c1)CCN(Cc1cccnc1)C3 | – | –
5 | 24.7 nM | – | – | 34% | 92.5% | 31.6% | 82.5% | 39.6% | 91.6% | 10.4% | 78.5% | 74% | C[C@]12CC[C@H](O)CC1=CC[C@@H]1[C@@H]2CC[C@]2(C)C(c3cccnc3)=CC[C@@H]12 [ABIRATERONE] | – | –
6 | 75.8 nM | – | – | – | – | – | – | – | – | – | – | – | Fc1ccc2sc3c(c2c1)CCN(Cc1cnccc1Br)C3 | – | –
7 | 56.5 nM | 45.4 nM | 9030 nM | 10.6% | 69.5% | 0% | 51.6% | 5.3% | 61.3% | 50.8% | 62.5% | – | Fc1cncc(CN2CCc3c(sc4ccc(F)cc34)C2)c1 | – | –
8 | 15.8 nM | 20.1 nM | 8560 nM | 16.3% | 62.2% | 0% | 21.8% | 11.7% | 65.2% | 12% | 56.8% | 52% | Cc1ccncc1CN1CCc2c(sc3ccc(F)cc23)C1 | 1.5 | Dose-dependent effect
9 | 33.9 nM | 45 nM | 6530 nM | 8.7% | 61.2% | 0% | 53.8% | 0% | 84.9% | 21.7% | 76.1% | – | COc1cncc(CN2CCc3c(sc4ccc(F)cc34)C2)c1 | – | –
10 | 29.8 nM | 24.3 nM | 685 nM | 87.9% | 99.4% | 98.5% | 100% | 91.2% | 98.7% | 35.7% | 49.6% | – | Fc1ccc2sc3c(c2c1)CCN(Cc1c[nH]cn1)C3 | – | –
11 | > 1000 nM | – | – | – | – | – | – | – | – | – | – | – | O=C(c1cccnc1)N1CCc2c(sc3ccc(F)cc23)C1 | – | –
12 | 390 nM | – | – | – | – | – | – | – | – | – | – | – | Fc1ccc2sc3c(c2c1)CCN(Cc1cncc2ccccc12)C3 | – | –
13 | > 1000 nM | – | – | – | – | – | – | – | – | – | – | – | COc1ccc2sc3c(c2c1)CCN(Cc1cccnc1)C3 | – | –

Row | SMILES | IC50 [1] | IC50 [2] | IC50 (Cytochrome P450 3A4) | inhibition at 1 µM (CYP1A2 [3]) | inhibition at 10 µM (CYP1A2 [4]) | inhibition at 1 µM (CYP2C9 [5]) | inhibition at 10 µM (CYP2C9 [6]) | inhibition at 1 µM (CYP2C19 [7]) | inhibition at 10 µM (CYP2C19 [8]) | inhibition at 1 µM (CYP2D6 [9]) | inhibition at 10 µM (CYP2D6 [10]) | residual activity at 1 µM [11] | Ratio IC50 [12] | Activity (Rattus norvegicus)
14 | c1cncc(CN2CCc3c(sc4ccccc34)C2)c1 | 28.1 to 54.9 nM | – | – | – | – | – | – | – | – | – | – | – | – | –
